Source: ChEMBL document CHEMBL1127831, “Synthesis and structure-activity relationships of new antitumor taxoids. Effects of cyclohexyl substitution at the C-3' and/or C-2 of taxotere (docetaxel)” (J Med Chem, 1994)
Converted amounts (≈) assume the structure as drawn.

Columns and labels:
P388 [1] = assay: In vitro cytotoxicity against murine P388 doxorubicin resistant leukemia cell line; format: functional, cell-based; conditions: Mus musculus
In short: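 P388/Dox cells grown in RPMI 1640 with 10% foetal calf serum, 2-mercaptoethanol, L-glutamine and antibiotics, with doxorubicin 1 μg/mL kept in the medium. Seeded at 1×10^5 cells/mL and exposed 96 h to a range of taxoid concentrations, quadruplicate points. Neutral red 0.02% added for 16 h, cells lysed in 1% SDS, OD read at 540 and 346 nm. IC50 = 50% growth inhibition, from three separate experiments.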

P388 [2] = assay: In vitro cytotoxicity against murine P388 leukemia cell line; format: functional, cell-based; conditions: Mus musculus
In short: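 P388 cells kept in RPMI 1640 with 10% foetal calf serum, 10 μM 2-mercaptoethanol, 2 mM L-glutamine and penicillin/streptomycin. Seeded at 1×10^5 cells/mL and grown 96 h with various taxoid concentrations, each in quadruplicate. Viability read by 16 h neutral red (0.02%) uptake, SDS lysis and OD at 540 and 346 nm. IC50 for 50% growth inhibition taken from three separate experiments.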

[3] = Ratio of inhibition of the rate of microtubule disassembly by the compound to that of paclitaxel; format: functional
In short: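 Porcine brain tubulin, MAP-depleted on phosphocellulose, used at 9 μM in MES pH 6.8 buffer with glycerol, 6 mM MgCl2 and 1 mM GTP. Taxoid in ethanol (0.1–5 μM) was added, tubulin polymerized 30 min at 37 °C, then cooled to 6 °C. Depolymerization rate was taken from the turbidity (350 nm) decline slope. The IC50 for 50% rate decrease was divided by the paclitaxel IC50.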

Row | IC50 ratio [3] | Structure (SMILES) | IC50 (P388 [1]) | IC50 (P388 [2])
1 | 2 | CC(=O)O[C@@]12CO[C@@H]1C[C@H](O)[C@@]1(C)C(=O)[C@H](O)C3=C(C)[C@@H](OC(=O)[C@H](O)C(NC(=O)OC(C)(C)C)C4CCCCC4)C[C@@](O)([C@@H](OC(=O)C4CCCCC4)C12)C3(C)C (stereo not given in full) | 3.6 µg/mL (≈ 4.39 µM) | 0.076 µg/mL (≈ 0.0927 µM)
2 | 0.72 | CC(=O)O[C@@]12CO[C@@H]1C[C@H](O)[C@@]1(C)C(=O)[C@H](O)C3=C(C)[C@@H](OC(=O)[C@H](O)C(NC(=O)OC(C)(C)C)C4CCCCC4)C[C@@](O)([C@@H](OC(=O)c4ccccc4)C12)C3(C)C (stereo not given in full) | 3.1 µg/mL (≈ 3.81 µM) | 0.063 µg/mL (≈ 0.0774 µM)

The next lines start with the compound.

Row | Structure (SMILES) | IC50 ratio [3] | IC50 (P388 [1]) | IC50 (P388 [2])
3 | CC(=O)O[C@@]12CO[C@@H]1C[C@H](O)[C@@]1(C)C(=O)[C@H](O)C3=C(C)[C@@H](OC(=O)[C@H](O)C(NC(=O)OC(C)(C)C)c4ccccc4)C[C@@](O)([C@@H](OC(=O)C4CCCCC4)C12)C3(C)C (stereo not given in full) | 0.85 | 6.3 µg/mL (≈ 7.74 µM) | 0.09 µg/mL (≈ 0.111 µM)
4 | CC(=O)O[C@H]1C(=O)[C@@]2(C)C([C@H](OC(=O)C3CCCCC3)[C@]3(O)C[C@H](OC(=O)[C@H](O)C(NC(=O)c4ccccc4)c4ccccc4)C(C)=C1C3(C)C)[C@]1(OC(C)=O)CO[C@@H]1C[C@@H]2O (stereo not given in full) | 1.7 | 7.5 µg/mL (≈ 8.72 µM) | 0.45 µg/mL (≈ 0.523 µM)
5 | CC(=O)O[C@@]12CO[C@@H]1C[C@H](O)[C@@]1(C)C(=O)[C@H](O)C3=C(C)[C@@H](OC(=O)[C@H](O)[C@@H](NC(=O)OC(C)(C)C)c4ccccc4)C[C@@](O)([C@@H](OC(=O)c4ccccc4)[C@H]21)C3(C)C.O.O.O [DOCETAXEL] | 0.7 | 1.5 µg/mL | 0.008 µg/mL
